Calls of active or inactive are those of the source. No cut-off for these calls is given here.
Legend:
Beta-secretase 1 [1] = target: T1, Beta-secretase 1 (Homo sapiens, UniProt P56817); assay: Inhibition of BACE1 in HEK293 cells stably expressing APPSW assessed as reduction in Abeta40 level incubated overnight at 0.0005 to 10 uM by ELISA method; assay type: cell-based
Beta-secretase 1 [2] = target: T1, Beta-secretase 1; assay: Inhibition of human recombinant BACE1 pre-incubated with enzyme for 60 mins before fluorescent substrate addition FRET method
Rhesus monkey = assay: Reduction in Abeta40 level in rhesus monkey CSF at 5 mg/kg, po administered as single dose by ELISA method; assay type: functional, organism-based; parameters: dose 5 mg/kg; settings: Macaca mulatta
Outline: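 Rhesus monkey time-course PD study after a 5 mg/kg oral dose, with CSF Aβ40 followed over time. An indirect response PK–PD model generated the in vivo unbound plasma IC50.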

Rattus norvegicus [3] = assay: Reduction in Abeta40 level in Sprague-Dawley rat CSF at 3 mg/kg, po administered as single dose after 4 hrs by immunoassay; assay type: functional, organism-based; parameters: dose 3 mg/kg
Outline: (§1)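 Male Sprague–Dawley rats received a single oral dose. Aβ40 was measured in CSF and brain 4 h later and reported as % reduction. EC50 is expressed as unbound plasma concentration.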

Rattus norvegicus [4] = assay: Reduction in Abeta40 level in Sprague-Dawley rat CSF at 3 mg/kg, po administered as single dose by immunoassay; assay type: functional; outline: as §1
Rattus norvegicus [5] = assay: Reduction in Abeta40 level in Sprague-Dawley rat CSF at 10 mg/kg, po administered as single dose by immunoassay; assay type: functional; outline: as §1

T1 sequence (P56817 whole entry): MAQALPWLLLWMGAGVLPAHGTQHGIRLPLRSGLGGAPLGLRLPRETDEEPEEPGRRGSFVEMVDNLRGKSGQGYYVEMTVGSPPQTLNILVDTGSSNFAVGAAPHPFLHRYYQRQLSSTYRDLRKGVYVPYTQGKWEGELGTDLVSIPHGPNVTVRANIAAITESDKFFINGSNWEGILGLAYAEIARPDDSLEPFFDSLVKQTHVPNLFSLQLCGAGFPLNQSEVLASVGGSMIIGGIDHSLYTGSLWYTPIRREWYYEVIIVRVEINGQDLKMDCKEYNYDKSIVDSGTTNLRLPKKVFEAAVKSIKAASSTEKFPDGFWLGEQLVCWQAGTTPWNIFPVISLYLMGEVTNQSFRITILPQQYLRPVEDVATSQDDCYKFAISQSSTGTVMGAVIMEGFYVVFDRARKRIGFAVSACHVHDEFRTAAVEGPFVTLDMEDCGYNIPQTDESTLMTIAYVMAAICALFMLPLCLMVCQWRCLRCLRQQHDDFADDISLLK

SMILES | IC50 (Beta-secretase 1 [1]) | IC50 (Beta-secretase 1 [2]) | other results
NC1=N[C@@]2(CO1)c1cc(-c3cccnc3F)ccc1Oc1c2cc(N2CCC(F)(F)CC2)nc1F | 6 nM |  | 
Cc1cc(-c2cc3c(c(F)n2)Oc2ccc(-c4cccnc4F)cc2[C@@]32COC(N)=N2)ccn1 | 12 nM |  | 
NC1=N[C@@]2(CO1)c1cc(-c3cccnc3F)ccc1Oc1c2cc(N2CC[C@@H](F)C2)nc1F | 3 nM | 0.2 nM | 
NC1=N[C@@]2(CO1)c1cc(-c3ncccc3F)ccc1Oc1c2cc(C2=CCCOC2)nc1F | 4 nM | 0.3 nM | inhibition (Rhesus monkey): Active; inhibition (Rattus norvegicus [3]): Active
NC1=N[C@@]2(CO1)c1cc(-c3cccnc3F)ccc1Oc1c2cc(-c2ccnc(F)c2)nc1F | 6.5 nM | 0.4 nM | inhibition in vivo at 3 mg/kg (Rattus norvegicus [4]): 58%
NC1=N[C@@]2(CO1)c1cc(-c3cccnc3F)ccc1Oc1c2cc(C2=CCOCC2)nc1F | 4 nM | 0.3 nM | 
Cc1cc(-c2cc3c(c(F)n2)Oc2ccc(-c4cccnc4F)cc2[C@@]32COC(N)=N2)on1 | 23 nM | 0.3 nM | 
NC1=N[C@@]2(CO1)c1cc(-c3cccnc3F)ccc1Oc1c2cc(N2CCOCC2)nc1F | 5 nM |  | inhibition in vivo at 3 mg/kg (Rattus norvegicus [4]): 69%
NC1=N[C@@]2(CO1)c1cc(-c3cccnc3F)ccc1Oc1c2cc(-c2ccncc2)nc1F |  |  | inhibition in vivo at 3 mg/kg (Rattus norvegicus [4]): 36%
NC1=N[C@@]2(CO1)c1cc(-c3cccnc3F)ccc1Oc1c2cc(-c2ccccc2)nc1F | 8 nM | 0.7 nM | inhibition in vivo at 10 mg/kg (Rattus norvegicus [5]): 75%
NC1=N[C@@]2(CO1)c1cc(-c3cccnc3F)ccc1Oc1c2cc(C2=CCCCO2)nc1F | 4.8 nM |  | 
NC1=N[C@@]2(CO1)c1cc(-c3cccnc3F)ccc1Oc1c2cc(N2CCC(F)(F)C2)nc1F | 4 nM |  | 
